How the values were obtained:
Type in all cases: functional, cell-based
Jurkat = assay: Cytotoxicity against human Jurkat cells assessed as reduction in cell viability up to 200 uM after 48 hrs by MTT assay
How it was run: (§1)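 Cells (7x10^4/well) in RPMI-1640 with 10% FBS, 37 °C, 5% CO2; exposed to compound dilutions 0–200 µM (medium with 10% FBS, 0.4% DMSO) for 48 h. MTT added, 3 h at 37 °C, formazan dissolved in DMSO, absorbance 540 nm. IC50 from concentration–response; means ± standard deviation of three independent experiments.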

NALM-6 = assay: Cytotoxicity against human NALM6 cells assessed as reduction in cell viability up to 200 uM after 48 hrs by MTT assay; how it was run: as §1
HL-60 = assay: Cytotoxicity against human HL60 cells assessed as reduction in cell viability up to 200 uM after 48 hrs by MTT assay; how it was run: as §1
[1] = Homo sapiens, NALM-6, 48 h, read-out: IC50
[2] = Homo sapiens, HL-60, 48 h, read-out: IC50
[3] = Homo sapiens, Jurkat, 48 h, read-out: IC50

| SMILES | IC50 (Jurkat; jurkat) | IC50 (NALM-6; nalm-6) | IC50 (HL-60; hl-60) | IC50 (NALM-6; [1]) [µM] | IC50 (HL-60; [2]) [µM] | IC50 (Jurkat; [3]) [µM] |
| --- | --- | --- | --- | --- | --- | --- |
| O=C(Nc1cc(C(F)(F)F)ccc1N1CCCCC1)c1cccnc1 | Not Active | Not Active | Not Active |  |  |  |
| CCN(CC)c1ccc(C(F)(F)F)cc1NC(=O)c1ccccc1 | Not Active | Not Active | Not Active |  |  |  |
| O=C(Nc1cc(C(F)(F)F)ccc1N1CCOCC1)c1ccccc1 | Not Active | Not Active | Not Active |  |  |  |
| O=C(Nc1cc(C(F)(F)F)ccc1NC1CCCCC1)c1cccnc1 | Not Active |  |  | 52.3 | 48.3 |  |
| O=C(Nc1cc(C(F)(F)F)ccc1N1CCCC1)c1ccccc1 | Not Active | Not Active | Not Active |  |  |  |
| CCN(CC)c1ccc(C(F)(F)F)cc1NC(=O)c1cccnc1 | Not Active |  |  | 63.2 | 71 |  |
| CCN(CC)c1ccc(C(F)(F)F)cc1NC(=O)c1ccncc1 | Not Active |  |  | 63.6 | 89.7 |  |
| O=C(Nc1cc(C(F)(F)F)ccc1N1CCOCC1)c1cccnc1 | Not Active | Not Active | Not Active |  |  |  |
| O=C(Nc1cc(C(F)(F)F)ccc1N1CCOCC1)c1ccncc1 | Not Active | Not Active | Not Active |  |  |  |
| O=C(Nc1cc(C(F)(F)F)ccc1N1CCCCC1)c1cccnc1Cl | Not Active | Not Active | Not Active |  |  |  |
| O=C(Nc1cc(C(F)(F)F)ccc1NC1CCCCC1)c1ccncc1 |  |  |  | 59 | 59.2 | 80.9 |
| O=C(Nc1cc(C(F)(F)F)ccc1N1CCOCC1)c1cccnc1Cl | Not Active | Not Active | Not Active |  |  |  |
| O=C(Nc1cc(C(F)(F)F)ccc1NC1CCCCC1)c1ccccc1 | Not Active | Not Active |  |  | 34.9 |  |
| O=C(Nc1cc(C(F)(F)F)ccc1Nc1ccc(Br)cc1)c1ccncc1 | Not Active |  | Not Active | 51.9 |  |  |
| O=C(Nc1cc(C(F)(F)F)ccc1N1CCCC1)c1cccnc1 | Not Active | Not Active | Not Active |  |  |  |
| O=C(Nc1cc(C(F)(F)F)ccc1N1CCCCC1)c1ccccc1 | Not Active | Not Active | Not Active |  |  |  |
| O=C(Nc1cc(C(F)(F)F)ccc1N1CCCC1)c1cccnc1Cl | Not Active | Not Active | Not Active |  |  |  |
| O=C(Nc1cc(C(F)(F)F)ccc1N1CCCC1)c1ccncc1 | Not Active | Not Active | Not Active |  |  |  |
| CCN(CC)c1ccc(C(F)(F)F)cc1NC(=O)c1cccnc1Cl |  | Not Active |  |  | 84.1 | 88.4 |

— ChEMBL document CHEMBL4020718, “Trifluoromethyl arylamides with antileukemia effect and intracellular inhibitory activity over serine/arginine-rich protein kinases (SRPKs)” (Eur J Med Chem, 2017)
